In data set [1] the test system is HCT-116. In words: Inhibition of mitosis in human HCT116 cells assessed as microtubule disassociation at 1 nM by BODIPY-FL paclitaxel staining. The class given is functional, cell-based. An outline of the steps:
(§1)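 Cells treated with 1 nM compound before entry into mitosis, then fixed with formalin. Stained for microtubules with BODIPY-FL paclitaxel, actin with FITC-phalloidin, and DNA. Analysed by confocal microscopy for actin filamentation, microtubule structure and daughter-cell separation.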

Data set [2] can be described thus: Drug localization in large vesicles of mouse Neuro2A cells at 1 nM after 1 hr by fluorescence microscopy. The class given is ADME, cell-based. Particulars: 0.001 µM.
Data set [3] relates to HeLa. In words: Inhibition of mitosis in human HeLa cells assessed as chromatin compactness at 1 nM after 6 to 12 hrs by time-lapse microscopy. The class given is functional, cell-based. Summed up:
(§2)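 Cells treated with 1 nM compound and followed by time-lapse microscopy imaging the compound's native fluorescence. Bleb formation and chromatin compaction scored at 6 h and 12 h after treatment.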

Data set [4] has as its system N2a. In words: Inhibition of mitosis in mouse Neuro2a cells assessed as microtubule disassociation at 1 nM by BODIPY-FL paclitaxel staining. The data set is classed as functional, cell-based. Summed up: as §1
Data set [5] relates to HCT-116. Nature of the data set: Inhibition of mitosis in human HCT116 cells assessed as membrane scarring between daughter cells at 1 nM by confocal microscopy. The data set is classed as functional, cell-based. An outline of the steps:
as §1

Data set [6] can be described thus: Drug localization in large vesicles of human HCT116 cells at 1 nM after 1 hr by confocal microscopy. The data set is classed as ADME, cell-based. Particulars: hct-116, 1 h, 0.001 µM.
Data set [7] deals with HCT-116. In words: Cytostatic activity against human HCT116 cells. The data set is classed as functional, cell-based.
For data set [8], the system named is N2a. Nature of the data set: Inhibition of mitosis in mouse Neuro2a cells assessed as actin hyperfilamentation at 1 nM by FITC-phalloidin staining. The class given is functional, cell-based. Summed up:
as §1

Data set [9] can be described thus: Drug localization in lysosome of human HCT116 cells at 1 nM assessed as increase of fluorescence with acidity after 1 hr by spectrophotometric analysis. The class given is ADME, cell-based. Particulars: hct-116, 1 h, 0.001 µM.
Data set [10] relates to HCT-116. Nature of the data set: Inhibition of mitosis in human HCT116 cells assessed as hyperfilamentation of actin at 1 nM by FITC-phalloidin staining. The class given is functional, cell-based. Summed up:
as §1

In data set [11] the test system is HeLa. Nature of the data set: Inhibition of mitosis in human HeLa cells assessed as actin hyperfilamentation at 1 nM by FITC-phalloidin staining. The data set is classed as functional, cell-based. Summed up:
as §1

Data set [12] has as its system HCT-116. Nature of the data set: Inhibition of mitosis in human HCT116 cells assessed as chromatin compactness at 1 nM after 6 to 12 hrs by time-lapse microscopy. The class given is functional, cell-based. Summed up:
as §2

Data set [13] concerns N2a. In words: Inhibition of mitosis in mouse Neuro2a cells assessed as bleb formation at 1 nM after 6 to 12 hrs by time-lapse microscopy. The class given is functional, cell-based. An outline of the steps: as §2
Data set [14] is described as follows: Drug localization in nuclear envelope of mouse Neuro2A cells at 1 nM after 1 hr by fluorescence microscopy. The data set is classed as ADME, cell-based. Particulars: 0.001 µM.
For data set [15], the system named is HeLa. Nature of the data set: Inhibition of mitosis in human HeLa cells assessed as membrane scarring between daughter cells at 1 nM by confocal microscopy. The data set is classed as functional, cell-based. An outline of the steps: as §1
The test system of data set [16] is N2a. Nature of the data set: Inhibition of mitosis in mouse Neuro2a cells assessed as membrane scarring between daughter cells at 1 nM by confocal microscopy. The data set is classed as functional, cell-based. Summed up:
as §1

The subject of data set [17] is N2a. In words: Cytostatic activity against mouse Neuro2a cells. The class given is functional, cell-based.
The subject of data set [18] is HeLa. In words: Inhibition of mitosis in human HeLa cells assessed as bleb formation at 1 nM after 6 to 12 hrs by time-lapse microscopy. The data set is classed as functional, cell-based. Summed up: as §2
The test system of data set [19] is N2a. In words: Inhibition of mitosis in mouse Neuro2a cells assessed as chromatin compactness at 1 nM after 6 to 12 hrs by time-lapse microscopy. The class given is functional, cell-based. Summed up: as §2
Data set [20] relates to HCT-116. Nature of the data set: Inhibition of mitosis in human HCT116 cells assessed as bleb formation at 1 nM after 6 to 12 hrs by time-lapse microscopy. The class given is functional, cell-based. Summed up: as §2
A short description of data set [21]: Drug localization in nuclear envelope of human HCT116 cells at 1 nM after 1 hr by confocal microscopy. The class given is ADME, cell-based. Particulars: hct-116, 1 h, 0.001 µM.
The subject of data set [22] is HeLa. In words: Inhibition of mitosis in human HeLa cells assessed as microtubule disassociation at 1 nM by BODIPY-FL paclitaxel staining. The data set is classed as functional, cell-based. An outline of the steps: as §1
Data set [23] deals with HeLa. In words: Cytostatic activity against human HeLa cells. The class given is functional, cell-based.

Drawing on ChEMBL document CHEMBL1154373, “Laetirobin from the parasitic growth of Laetiporus sulphureus on Robinia pseudoacacia” (J Nat Prod, 2009), this text covers Activity and IC50 for one molecule.

The source made the active and inactive calls. The rule behind the calls is not given here.

As usually defined, the IC50 is the midpoint of a concentration-inhibition curve. Low readings indicate inhibition by little substance, high ones a need for much substance.

With `CC(=O)c1cc2c(cc1O)OC1=C(c3cc4cc(C(C)=O)c(O)cc4o3)CCC(c3cc4cc(C(C)=O)c(O)cc4o3)(c3cc4cc(C(C)=O)c(O)cc4o3)C12` (racemic), the outcome in the data set with HCT-116 [1], in the data set on HeLa [3], with N2a [4], with HCT-116 [5], in the data set with N2a [8] and in the data set with HCT-116 [10] was Active. Besides, the result in the data set with HeLa [11], in the data set on HCT-116 [12], in the data set with N2a [13], in the data set on HeLa [15], with N2a [16] and in the data set with HeLa [18] was Active. Further, the outcome with N2a [19], in the data set with HCT-116 [20] and with HeLa [22] was Active. The result in [2], in data set [6], in data set [9], in data set [14] and in data set [21] was Active. In addition, the IC50 with HCT-116 [7] came to 0.54 nM; with N2a [17], 0.092 nM; in the data set with HeLa [23], 0.12 nM.
